{"source": "ChEMBL document CHEMBL5705905", "about": "“Pharmacological targeting of kinases MST1 and MST2 augments tissue repair and regeneration” (Sci Transl Med, 2016)", "key": {"[1]": {"tested_on": "Tyrosine-protein kinase ABL1 (Homo sapiens), P00519 [Q252H]", "experiment": "Inhibition of phosphorylated ABL1 Q252H mutant (unknown origin) assessed as remaining activity at 1 uM by Kinome scan method relative to control"}, "[2]": {"molecular_target": "Bone morphogenetic protein receptor type-2 (Homo sapiens) (UniProt Q13873)", "experiment": "Inhibition of BMPR2 (unknown origin) assessed as remaining activity at 1 uM by Kinome scan method relative to control", "summary_of_the_method": "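Active-site-dependent competition-binding (KINOMEscan) panel of 468 kinases, test compound at 1 μM (from a 10 mM DMSO stock). Read-out is ctrl% = (test signal − positive control signal)/(negative control signal − positive control signal) × 100. DMSO is the negative control (100%) and a control compound is the positive control (0%). Lower ctrl% means tighter binding.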"}, "[3]": {"molecular_target": "Cyclin-dependent kinase-like 2 (Homo sapiens) (UniProt Q92772)", "experiment": "Inhibition of CDKL2 (unknown origin) assessed as remaining activity at 1 uM by Kinome scan method relative to control", "summary_of_the_method": "(§1)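 Active-site-dependent competition-binding profiling (KINOMEscan) at 1 μM against a 468-kinase panel; compound supplied from a 10 mM DMSO stock. Read-out is ctrl% = (test signal − positive control signal)/(negative control signal − positive control signal) × 100. DMSO is the negative control (100%) and a control compound the positive control (0%). Lower ctrl% means tighter binding.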"}, "[4]": {"molecular_target": "Death-associated protein kinase 3 (Homo sapiens) (UniProt O43293)", "sequence (O43293 whole entry, looked up)": "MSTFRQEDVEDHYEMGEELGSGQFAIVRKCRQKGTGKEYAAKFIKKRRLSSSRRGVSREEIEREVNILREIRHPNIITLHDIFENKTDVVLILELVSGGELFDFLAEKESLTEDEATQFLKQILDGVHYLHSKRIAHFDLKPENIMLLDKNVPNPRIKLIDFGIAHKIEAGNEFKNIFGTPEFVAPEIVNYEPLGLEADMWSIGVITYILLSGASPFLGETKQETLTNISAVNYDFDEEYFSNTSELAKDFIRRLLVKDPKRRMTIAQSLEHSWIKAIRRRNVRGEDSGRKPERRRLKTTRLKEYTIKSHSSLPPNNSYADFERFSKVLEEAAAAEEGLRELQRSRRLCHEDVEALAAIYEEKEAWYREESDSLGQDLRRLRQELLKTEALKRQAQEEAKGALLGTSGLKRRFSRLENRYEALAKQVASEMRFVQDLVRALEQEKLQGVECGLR", "experiment": "Inhibition of DAPK3 (unknown origin) assessed as remaining activity at 1 uM by Kinome scan method relative to control", "summary_of_the_method": "as §1"}, "[5]": {"molecular_target": "Serine/threonine-protein kinase MRCK gamma (Homo sapiens) (UniProt Q6DT37)", "experiment": "Inhibition of DMPK2 (unknown origin) assessed as remaining activity at 1 uM by Kinome scan method relative to control"}, "[6]": {"tested_on": "Epidermal growth factor receptor (Homo sapiens), P00533 [UNDEFINED MUTATION]", "experiment": "Inhibition of EGFR L747-T751del/Sins mutant (unknown origin) assessed as remaining activity at 1 uM by Kinome scan method relative to control"}, "[7]": {"tested_on": "Epidermal growth factor receptor (Homo sapiens), P00533 [T790M]", "experiment": "Inhibition of EGFR T790M mutant (unknown origin) assessed as remaining activity at 1 uM by Kinome scan method relative to control"}, "[8]": {"molecular_target": "Ephrin type-A receptor 1 (Homo sapiens) (UniProt P21709)", "sequence (P21709 whole entry)": "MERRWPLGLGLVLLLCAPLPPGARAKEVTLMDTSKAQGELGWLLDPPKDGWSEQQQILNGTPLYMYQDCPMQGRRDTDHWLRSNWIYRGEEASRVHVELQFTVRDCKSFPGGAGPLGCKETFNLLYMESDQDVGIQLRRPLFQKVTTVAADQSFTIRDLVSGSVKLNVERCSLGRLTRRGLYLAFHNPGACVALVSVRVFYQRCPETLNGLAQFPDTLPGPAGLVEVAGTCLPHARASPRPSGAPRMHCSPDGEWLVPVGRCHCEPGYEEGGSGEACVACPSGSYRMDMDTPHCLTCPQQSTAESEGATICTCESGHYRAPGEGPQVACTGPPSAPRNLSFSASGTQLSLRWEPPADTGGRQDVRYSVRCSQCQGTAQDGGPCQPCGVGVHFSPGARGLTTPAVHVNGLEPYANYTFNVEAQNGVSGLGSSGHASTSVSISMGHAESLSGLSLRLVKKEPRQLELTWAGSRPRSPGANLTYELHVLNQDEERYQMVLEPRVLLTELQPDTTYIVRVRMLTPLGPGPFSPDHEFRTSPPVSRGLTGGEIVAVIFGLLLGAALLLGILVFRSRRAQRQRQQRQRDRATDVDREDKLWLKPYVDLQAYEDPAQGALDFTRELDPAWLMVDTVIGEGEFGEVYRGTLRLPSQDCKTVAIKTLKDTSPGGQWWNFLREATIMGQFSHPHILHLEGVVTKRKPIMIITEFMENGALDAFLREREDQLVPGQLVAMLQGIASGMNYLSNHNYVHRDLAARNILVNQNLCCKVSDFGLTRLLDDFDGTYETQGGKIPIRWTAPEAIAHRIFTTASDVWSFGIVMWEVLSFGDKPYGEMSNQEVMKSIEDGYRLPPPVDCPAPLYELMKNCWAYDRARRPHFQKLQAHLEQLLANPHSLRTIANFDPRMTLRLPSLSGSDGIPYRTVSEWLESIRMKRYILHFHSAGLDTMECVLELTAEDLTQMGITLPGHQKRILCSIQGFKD", "experiment": "Inhibition of EPHA1 (unknown origin) assessed as remaining activity at 1 uM by Kinome scan method relative to control"}, "[9]": {"molecular_target": "Ephrin type-B receptor 6 (Homo sapiens) (UniProt O15197)", "experiment": "Inhibition of EPHB6 (unknown origin) assessed as remaining activity at 1 uM by Kinome scan method relative to control"}, "[10]": {"molecular_target": "Receptor tyrosine-protein kinase erbB-4 (Homo sapiens) (UniProt Q15303)", "experiment": "Inhibition of ERBB4 (unknown origin) assessed as remaining activity at 1 uM by Kinome scan method relative to control"}, "[11]": {"molecular_target": "Serine/threonine-protein kinase ICK (Homo sapiens) (UniProt Q9UPZ9)", "sequence (Q9UPZ9 whole entry)": "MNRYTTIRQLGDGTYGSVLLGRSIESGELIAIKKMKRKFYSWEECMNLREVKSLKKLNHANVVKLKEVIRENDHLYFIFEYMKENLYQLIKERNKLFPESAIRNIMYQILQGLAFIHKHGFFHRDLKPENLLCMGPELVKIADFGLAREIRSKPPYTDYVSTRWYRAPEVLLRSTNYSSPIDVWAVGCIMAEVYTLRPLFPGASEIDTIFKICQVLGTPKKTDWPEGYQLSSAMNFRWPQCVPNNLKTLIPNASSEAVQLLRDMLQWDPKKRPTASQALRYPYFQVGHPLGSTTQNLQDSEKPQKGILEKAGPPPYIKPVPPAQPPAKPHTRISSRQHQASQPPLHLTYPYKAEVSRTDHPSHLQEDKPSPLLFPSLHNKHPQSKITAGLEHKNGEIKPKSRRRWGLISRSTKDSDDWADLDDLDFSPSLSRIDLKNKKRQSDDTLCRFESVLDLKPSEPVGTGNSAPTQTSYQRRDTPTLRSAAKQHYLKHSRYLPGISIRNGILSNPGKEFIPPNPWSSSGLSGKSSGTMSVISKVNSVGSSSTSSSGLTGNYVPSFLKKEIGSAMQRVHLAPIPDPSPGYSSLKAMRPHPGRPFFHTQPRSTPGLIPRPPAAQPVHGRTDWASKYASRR", "experiment": "Inhibition of ICK (unknown origin) assessed as remaining activity at 1 uM by Kinome scan method relative to control"}, "[12]": {"molecular_target": "Leukocyte tyrosine kinase receptor (Homo sapiens) (UniProt P29376)", "experiment": "Inhibition of LTK (unknown origin) assessed as remaining activity at 1 uM by Kinome scan method relative to control"}, "[13]": {"molecular_target": "Mitogen-activated protein kinase kinase kinase 2 (Homo sapiens) (UniProt Q9Y2U5)", "sequence (Q9Y2U5 whole entry)": "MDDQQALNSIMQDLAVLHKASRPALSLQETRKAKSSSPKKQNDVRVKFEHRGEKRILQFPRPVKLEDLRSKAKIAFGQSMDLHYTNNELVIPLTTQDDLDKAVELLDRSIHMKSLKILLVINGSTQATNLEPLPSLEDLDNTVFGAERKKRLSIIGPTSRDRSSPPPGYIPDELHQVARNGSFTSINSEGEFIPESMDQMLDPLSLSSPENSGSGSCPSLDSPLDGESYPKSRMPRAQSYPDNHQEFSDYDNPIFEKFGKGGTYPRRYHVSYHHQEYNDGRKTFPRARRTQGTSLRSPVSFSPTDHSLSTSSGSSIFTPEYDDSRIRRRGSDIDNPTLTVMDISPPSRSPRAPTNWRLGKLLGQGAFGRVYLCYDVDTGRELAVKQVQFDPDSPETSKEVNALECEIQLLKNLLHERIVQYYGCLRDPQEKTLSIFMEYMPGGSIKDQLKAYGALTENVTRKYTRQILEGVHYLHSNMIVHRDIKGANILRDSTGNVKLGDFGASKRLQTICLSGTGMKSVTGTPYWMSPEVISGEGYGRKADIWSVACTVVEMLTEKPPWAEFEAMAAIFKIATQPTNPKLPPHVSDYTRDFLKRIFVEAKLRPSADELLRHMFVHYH", "experiment": "Inhibition of MAP3K2 (unknown origin) assessed as remaining activity at 1 uM by Kinome scan method relative to control"}, "[14]": {"molecular_target": "Serine/threonine-protein kinase MARK2 (Homo sapiens) (UniProt Q7KZI7)", "experiment": "Inhibition of MARK2 (unknown origin) assessed as remaining activity at 1 uM by Kinome scan method relative to control"}, "[15]": {"molecular_target": "Maternal embryonic leucine zipper kinase (Homo sapiens) (UniProt Q14680)", "experiment": "Inhibition of MELK (unknown origin) assessed as remaining activity at 1 uM by Kinome scan method relative to control"}, "[16]": {"molecular_target": "Serine/threonine-protein kinase Nek10 (Homo sapiens) (UniProt Q6ZWH5)", "sequence (Q6ZWH5 whole entry)": "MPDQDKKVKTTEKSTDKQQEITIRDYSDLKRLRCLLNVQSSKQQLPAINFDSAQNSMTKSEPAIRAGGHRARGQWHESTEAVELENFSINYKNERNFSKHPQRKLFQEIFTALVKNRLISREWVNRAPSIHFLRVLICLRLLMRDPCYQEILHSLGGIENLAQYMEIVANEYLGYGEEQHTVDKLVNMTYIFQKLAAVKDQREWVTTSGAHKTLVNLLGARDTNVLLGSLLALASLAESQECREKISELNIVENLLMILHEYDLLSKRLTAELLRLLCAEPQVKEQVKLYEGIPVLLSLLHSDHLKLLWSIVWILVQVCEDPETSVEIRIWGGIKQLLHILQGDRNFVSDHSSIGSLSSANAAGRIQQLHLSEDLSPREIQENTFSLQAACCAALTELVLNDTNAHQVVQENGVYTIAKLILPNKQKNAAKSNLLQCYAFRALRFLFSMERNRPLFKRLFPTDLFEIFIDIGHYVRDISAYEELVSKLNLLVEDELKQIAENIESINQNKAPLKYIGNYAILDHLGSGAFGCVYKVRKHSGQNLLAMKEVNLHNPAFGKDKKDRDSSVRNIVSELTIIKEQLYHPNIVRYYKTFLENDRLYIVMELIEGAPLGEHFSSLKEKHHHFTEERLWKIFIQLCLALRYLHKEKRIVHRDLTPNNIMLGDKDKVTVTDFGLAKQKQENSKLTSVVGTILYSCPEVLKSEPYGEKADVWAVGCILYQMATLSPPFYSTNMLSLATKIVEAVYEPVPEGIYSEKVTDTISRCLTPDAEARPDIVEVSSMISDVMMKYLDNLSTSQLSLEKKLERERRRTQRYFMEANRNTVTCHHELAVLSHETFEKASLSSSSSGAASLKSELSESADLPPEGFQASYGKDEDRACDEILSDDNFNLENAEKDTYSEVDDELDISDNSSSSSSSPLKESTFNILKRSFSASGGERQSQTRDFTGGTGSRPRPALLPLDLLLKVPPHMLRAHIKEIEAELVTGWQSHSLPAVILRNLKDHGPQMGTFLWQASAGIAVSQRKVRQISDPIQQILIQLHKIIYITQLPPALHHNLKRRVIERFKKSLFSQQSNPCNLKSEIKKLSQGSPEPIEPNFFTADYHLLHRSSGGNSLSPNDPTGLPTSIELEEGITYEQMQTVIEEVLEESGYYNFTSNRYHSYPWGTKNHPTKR", "experiment": "Inhibition of NEK10 (unknown origin) assessed as remaining activity at 1 uM by Kinome scan method relative to control"}, "[17]": {"molecular_target": "Serine/threonine-protein kinase Nek5 (Homo sapiens) (UniProt Q6P3R8)", "experiment": "Inhibition of NEK5 (unknown origin) assessed as remaining activity at 1 uM by Kinome scan method relative to control"}, "[18]": {"molecular_target": "Serine/threonine-protein kinase PAK 4 (Homo sapiens) (UniProt O96013)", "experiment": "Inhibition of PAK4 (unknown origin) assessed as remaining activity at 1 uM by Kinome scan method relative to control"}, "[19]": {"molecular_target": "Serine/threonine-protein kinase PAK 5 (Homo sapiens) (UniProt Q9P286)", "experiment": "Inhibition of PAK7 (unknown origin) assessed as remaining activity at 1 uM by Kinome scan method relative to control"}, "[20]": {"molecular_target": "Phosphatidylinositol 5-phosphate 4-kinase type-2 gamma (Homo sapiens) (UniProt Q8TBX8)", "sequence (Q8TBX8 whole entry)": "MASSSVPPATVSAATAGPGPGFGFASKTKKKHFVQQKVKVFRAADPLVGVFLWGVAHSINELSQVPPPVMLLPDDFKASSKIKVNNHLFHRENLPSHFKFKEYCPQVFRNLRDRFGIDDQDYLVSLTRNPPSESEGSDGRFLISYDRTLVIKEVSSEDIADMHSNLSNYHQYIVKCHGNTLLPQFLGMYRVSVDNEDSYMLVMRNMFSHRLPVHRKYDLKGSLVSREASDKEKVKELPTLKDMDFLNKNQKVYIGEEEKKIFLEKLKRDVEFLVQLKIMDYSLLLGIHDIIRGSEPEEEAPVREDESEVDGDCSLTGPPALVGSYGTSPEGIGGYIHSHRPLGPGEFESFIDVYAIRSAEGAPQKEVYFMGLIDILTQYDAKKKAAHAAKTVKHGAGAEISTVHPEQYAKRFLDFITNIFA", "experiment": "Inhibition of PIP5K2C (unknown origin) assessed as remaining activity at 1 uM by Kinome scan method relative to control"}, "[21]": {"molecular_target": "Serine/threonine-protein kinase D2 (Homo sapiens) (UniProt Q9BZL6)", "experiment": "Inhibition of PRKD2 (unknown origin) assessed as remaining activity at 1 uM by Kinome scan method relative to control"}, "[22]": {"tested_on": "Proto-oncogene tyrosine-protein kinase receptor Ret (Homo sapiens), P07949 [V804M]", "experiment": "Inhibition of RET V804M (unknown origin) assessed as remaining activity at 1 uM by Kinome scan method relative to control"}, "[23]": {"molecular_target": "Serine/threonine-protein kinase RIO1 (Homo sapiens) (UniProt Q9BRS2)", "experiment": "Inhibition of RIOK1 (unknown origin) assessed as remaining activity at 1 uM by Kinome scan method relative to control"}, "[24]": {"molecular_target": "Serine/threonine-protein kinase WNK2 (Homo sapiens) (UniProt Q9Y3S1)", "experiment": "Inhibition of WNK2 (unknown origin) assessed as remaining activity at 1 uM by Kinome scan method relative to control"}, "[25]": {"molecular_target": "Tyrosine-protein kinase ZAP-70 (Homo sapiens) (UniProt P43403)", "sequence (P43403 whole entry)": "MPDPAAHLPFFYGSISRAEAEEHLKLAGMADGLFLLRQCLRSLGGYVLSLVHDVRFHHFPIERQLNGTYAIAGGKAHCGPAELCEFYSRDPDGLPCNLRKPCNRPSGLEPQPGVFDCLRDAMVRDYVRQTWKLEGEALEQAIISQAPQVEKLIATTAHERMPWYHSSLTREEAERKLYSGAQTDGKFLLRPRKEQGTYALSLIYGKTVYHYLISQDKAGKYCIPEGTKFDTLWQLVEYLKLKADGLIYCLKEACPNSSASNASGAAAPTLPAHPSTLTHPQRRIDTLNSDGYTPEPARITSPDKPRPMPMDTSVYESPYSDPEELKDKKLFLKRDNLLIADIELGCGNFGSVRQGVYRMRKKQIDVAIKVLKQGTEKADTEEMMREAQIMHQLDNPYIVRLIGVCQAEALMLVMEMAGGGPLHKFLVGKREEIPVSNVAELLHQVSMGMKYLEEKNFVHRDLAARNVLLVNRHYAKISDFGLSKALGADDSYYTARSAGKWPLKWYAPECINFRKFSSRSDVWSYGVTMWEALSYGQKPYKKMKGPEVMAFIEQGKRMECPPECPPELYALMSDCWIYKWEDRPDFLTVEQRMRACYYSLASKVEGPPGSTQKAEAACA", "experiment": "Inhibition of ZAP70 (unknown origin) assessed as remaining activity at 1 uM by Kinome scan method relative to control"}, "[26]": {"tested_on": "HepG2", "experiment": "Induction of apoptosis in human HepG2 cells assessed as late apoptosis cells at 3 uM by annexinV staining (Rvb =0.84 %)", "type": "functional"}, "[27]": {"tested_on": "HepG2", "experiment": "Inhibition of Flag-tagged MST1 Y101F mutant (unknown origin) in human HepG2 cells assessed as MOB1 phosphorylation level at 0.3 to 10 uM by immunoblot analysis", "type": "cell-based", "conditions": "dose 0.3-10 µM"}, "[28]": {"experiment": "Inhibition of recombinant His-tagged full-length MST1 D109A mutant (unknown origin) expressing in Escherichia coli assessed as MOB1 phosphorylation level incubated for 15 min by immunoblot analysis", "set-up": "species or system Homo sapiens"}, "[29]": {"experiment": "AUC (0 to infinity) in male Sprague-Dawley rat at 10 mg/kg, po measured for 24 hrs by LC-MS/MS analysis", "type": "ADME, organism-based", "conditions": "in vivo", "summary_of_the_method": "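Sprague-Dawley rats, single intravenous or oral dose. Parameters (half-life, AUC, bioavailability) reported in a supplementary table.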"}}, "note": "Active and inactive are the calls of the source. No cut-off for these calls is given here."}
{"molecule": "CN1C(=O)c2sccc2N(C)c2nc(Nc3ccc(S(N)(=O)=O)cc3)ncc21", "values": [{"measurement": "Activity", "setting": "[1]", "value": 6.8, "unit": "%"}, {"measurement": "Activity", "setting": "[2]", "value": 100, "unit": "%"}, {"measurement": "Activity", "setting": "[3]", "value": 97, "unit": "%"}, {"measurement": "Activity", "setting": "[4]", "value": 94, "unit": "%"}, {"measurement": "Activity", "setting": "[5]", "value": 100, "unit": "%"}, {"measurement": "Activity", "setting": "[6]", "value": 67, "unit": "%"}, {"measurement": "Activity", "setting": "[7]", "value": 92, "unit": "%"}, {"measurement": "Activity", "setting": "[8]", "value": 92, "unit": "%"}, {"measurement": "Activity", "setting": "[9]", "value": 100, "unit": "%"}, {"measurement": "Activity", "setting": "[10]", "value": 79, "unit": "%"}, {"measurement": "Activity", "setting": "[11]", "value": 62, "unit": "%"}, {"measurement": "Activity", "setting": "[12]", "value": 100, "unit": "%"}, {"measurement": "Activity", "setting": "[13]", "value": 2.6, "unit": "%"}, {"measurement": "Activity", "setting": "[14]", "value": 93, "unit": "%"}, {"measurement": "Activity", "setting": "[15]", "value": 100, "unit": "%"}, {"measurement": "Activity", "setting": "[16]", "value": 70, "unit": "%"}, {"measurement": "Activity", "setting": "[17]", "value": 97, "unit": "%"}, {"measurement": "Activity", "setting": "[18]", "value": 86, "unit": "%"}, {"measurement": "Activity", "setting": "[19]", "value": 85, "unit": "%"}, {"measurement": "Activity", "setting": "[20]", "value": 8, "unit": "%"}, {"measurement": "Activity", "setting": "[21]", "value": 87, "unit": "%"}, {"measurement": "Activity", "setting": "[22]", "value": 92, "unit": "%"}, {"measurement": "Activity", "setting": "[23]", "value": 86, "unit": "%"}, {"measurement": "Activity", "setting": "[24]", "value": 78, "unit": "%"}, {"measurement": "Activity", "setting": "[25]", "value": 90, "unit": "%"}, {"measurement": "Activity", "setting": "[26]", "value": 0.96, "unit": "%"}, {"measurement": "inhibition", "setting": "[27]", "value": "Active"}, {"measurement": "IC50", "setting": "[28]", "value": 753, "unit": "nM"}, {"measurement": "AUC(0-inf)", "setting": "[29]", "value": 1040, "unit": "ng·h/mL"}]}
